From the EternaBench riboswitch data come the findings set out here.

One may read the apparent Kd as the concentration giving half-maximal binding under the conditions of the assay.

This series deals with MS2 coat protein. Briefly: apparent Kd, MS2 coat protein; higher = weaker binding; RNA-MaP array; FMN 200 µM where present. The method in brief: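 Designs were transcribed by stalled E. coli RNA polymerase on Illumina sequencing-chip clusters. They were titrated with SNAP-549-labelled MS2 coat protein from 0.7 or 1.5 nM, doubling to 3 µM, in 100 mM Tris-HCl pH 7.5, 80 mM KCl, 4 mM MgCl2, BSA, DTT, yeast tRNA and Tween-20, without and then with constant ligand. The apparent Kd is the median of filtered per-cluster fits after normalisation of green signal to red-channel RNA signal and control-cluster median Fmax.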

Where [1] appears, read: designed as: ON switch for flavin mononucleotide, no ligand.
Setting [2] is: ligand present: flavin mononucleotide, designed as: ON switch for flavin mononucleotide.
Where [3] appears, read: designed as: OFF switch for flavin mononucleotide, no ligand.
[4] abbreviates: ligand present: flavin mononucleotide, designed as: OFF switch for flavin mononucleotide.

As for “CGCUACGUUUCGUAGCAGCUAGGUGAGGAUAUUCAAUUUUUCACAUGAGGAUCACCCAUGUAUGUGAAGAAGGCGCCUAGAAAC”, the “apparent Kd” value amounted to 0.0108 µM under setting [1] and 0.00481 µM under setting [2].
For the sequence “CAUAUGGUAACAGGAUAUAUGAGUCCUACAUGAGGAUCACCCAUGUAGGUGAUCUAACGAGAUUAGUAGAAGGGUUACCAUAUG”, the “apparent Kd” value by setting is: under setting [1], 0.0182 µM; under setting [2], 0.00898 µM.
On to “UACUUACGAGGAUAUCGAUUGUGGUACAUGAGGAUCACCCAUGUAUGUGAUAUUGUAUUUCGAGAAGGCGUUCAGU”, for which the “apparent Kd” value under setting [3] amounted to 0.0258 µM and the “apparent Kd” value under setting [4] was found to be 0.0217 µM.
On to “CCUCCAUCAUGAGGAUAUGGCACCUUAUUGGUGCCAGAAGGCAUGUCUUUUGACAUGAGGAUCACCCAUGUAAUAAAUUGGAGG”, for which the “apparent Kd” value reads like this: under setting [1], 1.28 µM; under setting [2], 0.127 µM.
As for “AGGGUACAUGAGGAUCACCCAUGUGGGUCGGUCGCAGGAUAUGCCCGUGGGCGCUGGCGGGCAGAAGGGUGCCGAA”, the “apparent Kd” value is 0.313 µM under setting [1] and 0.045 µM under setting [2].
As to “UGUCGGAGCAGAGGAUAUACAUGAGGAUCACCCAUGUAAUAAAGUGAAGCCUGGAAACAGGCAAUGUAGAAGGCUGCUCCGAUA”, the “apparent Kd” value was 0.012 µM under setting [3] and 0.0886 µM under setting [4].
As to “GUCGCUAGAGGAUAUACAAUGGUAUAUGAUCCUAGUGACAUACAUGAGGAUCACCCAUGUAGAAGGCUAGUAAU”, the “apparent Kd” value under setting [3] was determined as 0.0242 µM and the “apparent Kd” value under setting [4] came to 0.0217 µM.
As to “UGAACAAUGUAGAAGGCCCAUAUUUAUAUAUAGGGAGGAUAUACAUGAGGAUCACCCAUGUAAAGAGCAAGAGGACUUGACAGA”, the “apparent Kd” value was 0.00927 µM under setting [3] and 0.0157 µM under setting [4].
“GUUAACGCAUGAGGAUAUGCUCGCAUUUCAAGAGCAGAAGGUAUGUCUAUAGACAUGAGGAUCACCCAUGUAUUUAUCAUUGAA”: the “apparent Kd” value was 0.245 µM under setting [1] and 0.0396 µM under setting [2].
For “GUUAUUAUUAGUUCAUACUAUAAGAUAGAAGGUGAAUAAUUGACAUGAGGAUCACCCAUGUAAUUCAAGGAUAUGUAGAUACUC”, the “apparent Kd” value runs as follows: under setting [1], 0.032 µM; under setting [2], 0.0176 µM.
For “AGCUACGUUUCGUAGCAGCUAGGUGAGGAUAUUCAAAAUUUCACAUGAGGAUCACCCAUGUAUGUGAAGAAGGCGCCUAGAAAG”, the “apparent Kd” value runs as follows: under setting [1], 0.00729 µM; under setting [2], 0.00474 µM.
Consider “GUCAGCUCGUGAGGAUAUACAUCACUGCUUCGGCAGUGUAUUAAAUCCACAUGAGGAUCACCCAUGUAGAAGGCACGAGCUGAU”, for which the “apparent Kd” value reads like this: under setting [3], 0.0167 µM; under setting [4], 0.031 µM.
Turning to “CGCAACUUUUCUCAUGUAAACAUGAGGAUCACCCAUGUAAUGAGAAGGAGGAGGAAGAGAGAAUCCUAGGAUAUCAGAGUUGCG”, the “apparent Kd” value under setting [3] was determined as 0.00712 µM and the “apparent Kd” value under setting [4] amounted to 0.00601 µM.
“AUUAUUAUAUUAUACAUGAGGAUCACCCAUGUUAUAAGUCAUGAGGAUAUGGUUAUGUAGAUUUGCCAGAAGGCAUUUAACUUA”: the “apparent Kd” value is, setting by setting: under setting [1], 0.0149 µM; under setting [2], 0.00991 µM.
As to “GCCAGAGAAGGAUAUACGAGGAUCGAGUGGUCACACCUACAACAUGAGGAUCACCCAUGUAGAAGGUUUCGGCU”, the “apparent Kd” value reads like this: under setting [3], 0.0139 µM; under setting [4], 0.0163 µM.
With “CGAAAACCACAGAAGGCCCGGGACAUGAGGAUCACCCAUGUAGAAAGUGGGAGGAUAUGUGUACGCGGCGUGCUGACCUCGUGA”, the “apparent Kd” value is, setting by setting: under setting [1], 0.232 µM; under setting [2], 0.0274 µM.
On the same counts, the results for “GGAGAACAUGAGGAUCACCCAUGUGAGAGGGAUGUAGGAUAUGUGAGGAGUAAAGGAGGGACAGAAGGACAGAGAU” are 0.0457 µM and 0.0438 µM.
With “AGCACGAGAGGUGCUGUCUAACCACAUGAGGAUCACCCAUGUAAGGAUAUCGCGGCUAUCGGCAUCGAGAAGGUACAGGGAGCA”, the “apparent Kd” value is, setting by setting: under setting [3], 0.0112 µM; under setting [4], 0.0216 µM.
“GGUACUCAAAGAGUACUUGGUCGAACAUGAGGAUCACCCAUGUAGGAUAUGUAAAGCAAGAAGUAACAGAAGGACAUGUGCAGC”: the “apparent Kd” value under setting [3] is 0.0131 µM and the “apparent Kd” value under setting [4] is 0.0171 µM.
On the same counts, the results for “ACGCUCAGAGGAUAUACAUGAGGAUCACCCAUGUGUUACCGAGGAGUACGGUCGUCACGUAGAAGGCUGGGUAA” are 0.0179 µM and 0.0632 µM.
With “UGCUACGGAGGAUAUACAUGAGGAUCACCCAUGUGAUAUAUUAUGCCGAGAGGCUAGUGUAGAAGGCCGUAGCU”, the “apparent Kd” value is, setting by setting: under setting [3], 0.067 µM; under setting [4], 0.576 µM.
Consider “AUCAGCUCGUCAGGAUAUACGUCACUGCGUCAGCAUUGUGGUAAGAUCACAUGAGGAUCACCCAUGUAGAAGGGACGAGCUGAU”, for which the “apparent Kd” value reads like this: under setting [3], 0.0195 µM; under setting [4], 0.19 µM.
On the same counts, the results for “AUGUUACAUGAGGAUCACCCAUGUGAGGAUAUGUGUACUGGUAAAAAAGUGUUUGGCCACAGAAGGCAUUUGGA” are 0.0291 µM and 0.0312 µM.
With “UGUUGUUCAGGAUAUGGUGUGUUAUACAUGAGGAUCACCCAUGUGGGUCCUGGUUUGGCCUCAGAAGGGAAUGUUG”, the “apparent Kd” value was 0.75 µM under setting [3] and 0.537 µM under setting [4].
